Assay [1] relates to H1975 cells. Put plainly: MTT antiproliferative assay, H1975. Type of assay: cell-based, human. The conditions noted are these: ratio of IC50 BEAS-2B to H1975. The essentials: (§1)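 Cell culture: A549, PC9 and normal lung epithelial BEAS-2B in DMEM with 10% FBS and penicillin/streptomycin/amphotericin B; H1975 in RPMI-1640 with 10% FBS; all at 37 °C, 5% CO2. Log-phase cells seeded at 3 × 10^3/well overnight, then exposed to graded compound concentrations or DMSO for 72 h. MTT added for 4 h in the dark, crystals dissolved in DMSO, absorbance read at 490 nm; three parallel experiments.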
In general terms: Formazan colour is commonly taken as a measure of viable cells.

Assay [2] relates to A549 cells. Put plainly: MTT antiproliferative assay, A549. Format: cell-based, human. The conditions noted are these: ratio of IC50 BEAS-2B to A549. An outline of the steps: as §1
Assay [3] concerns mitochondrial membrane potential. Description: Mitochondrial membrane potential, JC-1, flow cytometry. Format: cell-based. The conditions noted are these: control 19.25%. The essentials: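 Cells in six-well plates were stained with JC-1 working solution, prepared per kit, for 20 min at 37 °C. After a PBS wash, mitochondrial membrane potential was measured by flow cytometry and also viewed by fluorescence microscopy.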
(In general: Flow cytometry measures light scatter and fluorescence of single cells or particles in a stream.)

The test system of assay [4] is A549 cells. Put plainly: Annexin V-FITC/PI apoptosis assay, flow cytometry. Type of assay: cell-based, human. The conditions noted are these: 48 h, control 2.64%. An outline of the steps: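 A549 cells seeded at 1 × 10^5 per well in 6-well plates and left overnight. They were then treated with test compound for 48 h, collected by PBS rinsing and stained with Annexin V-FITC and PI for 15 min at room temperature in the dark. Apoptotic fractions were read by flow cytometry; mean ± SD, n = 3.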

Assay [5] deals with A549 spheroids. Put plainly: 3D spheroid cell inhibition assay. Format: cell-based, human. The conditions noted are these: treated every 3 days. The essentials:
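A549 cells seeded at 20 000 cells/well in ultralow-attachment U-bottom wells to form tumor spheroids. Once formed, spheroids were exposed to the indicated concentrations of test compound, renewed every 3 days. Spheroids were photographed under a microscope to document growth and morphology.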

The test system of assay [6] is cleaved-caspase 9, Bax, Bcl-2. Description: Western blot of apoptosis-related proteins. Format: cell-based, human. The note with it: A549, 48 h. The essentials:
(§2)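 Cells treated with the indicated concentrations of test compound for 48 h. Lysates were heat-denatured at 104 °C for 12 min, protein measured by BCA, and equal amounts run on SDS-PAGE and transferred to PVDF. Membranes were blocked 1 h with 5% BSA or milk, incubated with primary antibody overnight at 4 °C, then secondary 2 h at room temperature. Detection by ECL; bands quantified by densitometry.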

Assay [7] relates to ALK. Description: Proteome Profiler Human Phospho-RTK Array. Type of assay: cell-based. The conditions noted are these: A549, 2.0 μM, 24 h. The essentials:
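A549 cells were treated with test compound (2.0 μM) or left untreated for 24 h, then lysed in buffer with protease and phosphatase inhibitors. Protein was measured by Bradford. Arrays covering 49 phospho-RTKs were blocked for 1 h, then incubated with 450 μg lysate overnight at 4 °C. After three washes, arrays were probed for 2 h with anti-phospho-tyrosine-HRP and developed by chemiluminescence.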

The test system of assay [8] is p27, p21, CDK2, p-Rb. Description: Western blot of G1 phase associated proteins. Format: cell-based, human. The conditions noted are these: A549, 0.5 to 2.0 μM, 48 h. An outline of the steps: (§3)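 A549 cells were exposed to the indicated test compound concentrations for 48 h, then lysed and heat-denatured at 104 °C for 12 min. Protein was quantified by BCA, and equal amounts were resolved by SDS-PAGE onto PVDF. Membranes were blocked 1 h (5% BSA or skim milk), given primary antibody overnight at 4 °C, washed in TBST, given secondary antibody 2 h at room temperature, and imaged by ECL.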
A general note: Immunoblotting shows a protein as a band on a membrane.

Assay [9] has as its system p-PI3K, p-AKT. Description: Western blot of PI3K and AKT. Format: cell-based, human. The note with it: 48 h. An outline of the steps: as §2
Assay [10] concerns A549 cells. Description: Cell cycle analysis, PI staining, flow cytometry. Type of assay: cell-based, human. The conditions noted are these: A549, 48 h. The essentials:
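A549 cells were exposed to a range of test compound concentrations for 48 h. They were then washed in cold PBS, fixed in precooled 70% ethanol and held overnight at −20 °C. After a PBS wash, cells were stained for 30 min at room temperature in the dark with PI (50 μg/mL) plus RNase A (100 μg/mL). DNA content was read by flow cytometry.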

Assay [11] deals with ALK, p-ALK. Put plainly: Western blot of ALK and p-ALK. Type of assay: cell-based, human. The conditions noted are these: A549, 48 h. The essentials: as §3

The structures appear in SMILES notation.

As for `CN(C)CCn1cnc2ccc(-c3ccc4sc(NC(=O)Nc5ccc(F)cc5)nc4c3)cc2c1=O` [Compound 38], the “selectivity (fold) H1975 vs BEAS-2B” value in assay [1] is 0.92 fold. Also, in assay [2], the “selectivity (fold) A549 vs BEAS-2B” value turned out to be 1.30 fold.

On to `CCCn1cnc2ccc(-c3ccc4sc(NC(=O)Nc5ccc(F)cc5)nc4c3)cc2c1=O` [Compound 45], for which the “selectivity (fold) H1975 vs BEAS-2B” value in [1] is on record as 5.80 fold. Also, the “JC-1 M2 fraction (change of Δψm)” value in assay [3] (0.25 μM) was 47.72%. The “JC-1 M2 fraction (change of Δψm)” value in assay [3] (0.5 μM) is 51.16%. Also, the “JC-1 M2 fraction (change of Δψm)” value in assay [3] (1.0 μM) is 60.52%. Besides, in assay [4] (A549, 2.0 μM), the “annexin V positive cells (Q2-4)” value is on record as 7.13%. For the same compound, the “annexin V positive cells (Q2-4)” value in assay [4] (A549, 4.0 μM) stood at 20.36%. In addition, in assay [5], the “growth of A549 tumor spheres” value is listed as “can inhibit the growth of tumor spheres”. In addition, in assay [6], the Bax level entry is on record as “increased in a concentration-dependent manner”, the Bcl-2 level result is listed as “decreased” and the “cleaved-caspase 9 level” value was “increased in a concentration-dependent manner”. For the same compound, the “phosphorylation level of ALK (Phospho-RTK array)” value in assay [7] was “reduced the phosphorylation levels of ALK”. In addition, in [8], the CDK2 expression level result is recorded as “reduced in a concentration-dependent manner”, the p21 expression level entry is on record as “markedly upregulated in a dose-dependent manner”, the p27 expression level entry was “markedly upregulated in a dose-dependent manner” and the p-Rb expression level entry is given as “reduced in a concentration-dependent manner”. Besides, in assay [9], the p-AKT protein expression entry is given as “inhibited the protein expression” and the p-PI3K protein expression result is “inhibited the protein expression”. In addition, in [10], the cell cycle distribution result is listed as “induced cell cycle arrest at the G1 phase in a concentration-dependent manner”. In addition, the “selectivity (fold) A549 vs BEAS-2B” value in assay [2] is reported as 7.10 fold. Moreover, in assay [11], the “phosphorylation level of ALK (Western blot)” value is reported as “reduces the phosphorylation levels of ALK” and the “total protein level of ALK (Western blot)” value is recorded as “decreases the total protein levels of ALK”.

As to `CC(=O)O[C@H]1C(=O)[C@@]2(C)[C@H]([C@H](OC(=O)c3ccccc3)[C@]3(O)C[C@H](OC(=O)[C@H](O)[C@@H](NC(=O)c4ccccc4)c4ccccc4)C(C)=C1C3(C)C)[C@]1(OC(C)=O)CO[C@@H]1C[C@@H]2O` [paclitaxel, reference compound], in assay [1], the “selectivity (fold) H1975 vs BEAS-2B” value is reported as 3.28 fold. In addition, in assay [2], the “selectivity (fold) A549 vs BEAS-2B” value was 0.42 fold.

For the origin of these results see paper PMC11840607 (ACS Omega, 2025).
